Data set [1] is described as follows: Inhibition of trypsin using N-benzoyl-DL-arginine-p-nitroanilide as substrate by […] analysis.
The nature of data set [2]: Drug degradation assessed as compound activity lost at 6.7 uM measured every 30 mins of 2.5 hrs in presence of Dengue Virus 2 NS2B-NS3 protease. The conditions noted are these: Dengue virus 2, Dengue virus 2 NS2B-NS3 protease; read-out: Drug degradation. It counts as physicochemical.
A short description of data set [3]: Drug degradation assessed as compound activity lost at 3.3 uM measured every 30 mins of 2.5 hrs in presence of Dengue Virus 2 NS2B-NS3 protease. It is filed as physicochemical. The conditions noted are these: Dengue virus 2, Dengue virus 2 NS2B-NS3 protease; read-out: Drug degradation.
A short description of data set [4]: Inhibition of Dengue Virus 2 NS2B-NS3 protease using Benzoyl-Nle-Lys-Arg-Arg-AMC as substrate incubated for 3 mins prior to substrate addition by fluorimetric analysis. Details: species or system dengue virus type 2. An outline of the steps:
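Ki by Dixon plot (1/v vs inhibitor) at 33 and 66 μM substrate. Fluorescence ex 356/em 438 nm; triplicate means.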

A short description of data set [5]: Chemical stability at 16. 7 uM measured every 30 mins of 2.5 hrs in presence of Dengue Virus 2 NS2B-NS3 protease. It counts as physicochemical.
The nature of data set [6]: Chemical stability after 30 mins in presence of trypsin. The conditions noted are these: isolated protein, 0.5 h. It counts as physicochemical. An outline of the steps:
(§1)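 Peptide incubated with trypsin in 0.05 M Tris-HCl pH 7.8, 20 mM CaCl2 at 37 °C, or with cathepsin S in 50 mM NaAc pH 4.5, 25 mM NaCl, 5 mM DTT at room temperature. Digests analysed on HPLC C18 analytical column for remaining intact peptide.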

Data set [7] relates to dengue virus type 2. Kind of data set: Inhibition of Dengue Virus 2 NS2B-NS3 protease using Benzoyl-Nle-Lys-Arg-Arg-AMC as substrate at 167 uM incubated for 3 mins prior to substrate addition by fluorimetric analysis. An outline of the steps:
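Enzyme preincubated with inhibitor for 3 min at 37 °C before adding Bz-Nle-Lys-Arg-Arg-AMC substrate. Residual activity read by fluorescence, excitation 356 nm, emission 438 nm. Triplicate measurements averaged.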

Data set [8] can be described thus: Chemical stability assessed as compound remaining after 4 hrs in presence of trypsin. It counts as physicochemical. The conditions noted are these: read-out: Stability. An outline of the steps: as §1
The nature of data set [9]: Chemical stability assessed as compound remaining after 4 hrs in presence of cathepsin S. It counts as physicochemical. An outline of the steps:
as §1

Calls of active or inactive are those of the source. The calls are words filed in the database; no cut-off is given here. Positions of bridges follow the written chain, without caps; N, C: chain ends. Residues, ends and D or L forms follow the SMILES beside them.

Regarding `N=C(N)NCCC[C@@H]1NC(=O)C(CCCCN)NC(=O)CNC(=O)[C@@H](N)CSSC[C@@H](C(=O)O)NC(=O)[C@H](CO)NC(=O)[C@H](CCCCN)NC1=O` (single isomer, unassigned), the results for the Ki in data set [1] and in data set [4] were over 100 µM and 1.4 µM, respectively. In addition, in data set [2], the metabolised at 2.5 h, 6.7 µM is 50%. Further, the metabolised at 2.5 h, 3.3 µM in data set [3] came to 50%.
As for `C[C@@H]1NC(=O)CNC(=O)[C@H](CO)NC(=O)[C@H](CCCCN)NC(=O)[C@H](CCCNC(=N)N)NC(=O)C(CCCCN)NC(=O)CNC1=O` (single isomer, unassigned), the Stability result in data set [5] is “Stable”. The same compound yielded an inhibitory constant (Ki) in [4] of 11.3 µM.
For the compound H-CAGKRKSG-OH, the Stability result in data set [6] is listed as “Stable”. This compound also came in with a Ki in [4] of 42 µM.
As to `CC(C)C[C@@H]1NC(=O)[C@H](CCCCN)NC(=O)[C@H](Cc2ccc(O)cc2)NC(=O)CNC(=O)[C@@H]2CSSC[C@H](NC1=O)C(=O)N[C@@H](Cc1cnc[nH]1)C(=O)N1C[C@H](O)C[C@H]1C(=O)N[C@H](C(=O)O)CSSC[C@H](NC(=O)[C@@H](NC(=O)CNC(=O)[C@@H](N)CC(N)=O)C(C)C)C(=O)N2`, in [4], the affinity, expressed as Ki, was 9 µM. That is a single-digit micromolar value.
For the compound `CC(C)C[C@@H]1NC(=O)[C@H](CCCCN)NC(=O)C(Cc2ccc(O)cc2)NC(=O)CNC(=O)[C@@H](N)CSSC[C@@H](C(=O)O)NC1=O` (single isomer, unassigned), the Ki is over 100 µM in data set [1] and 12.5 µM in data set [4]. The inhibition result in data set [7] is “inactive”.
Consider `CC(C)C[C@@H]1NC(=O)[C@H](CCCCN)NC(=O)CNC(=O)CNC(=O)[C@@H](N)CSSC[C@@H](C(=O)O)NC1=O` (H-CGGKLC-OH; disulfide 1-6), for which the Ki in data set [4] is 15.1 µM.
For `C[C@@H]1NC(=O)[C@@H](CS)NC(=O)CNC(=O)[C@H](CO)NC(=O)[C@H](CCCCN)NC(=O)[C@H](CCCNC(=N)N)NC(=O)C(CCCCN)NC(=O)CNC1=O` (single isomer, unassigned), the Ki in data set [1] was over 100 µM; in data set [4] it was 2.2 µM. The remaining at 4 h in data set [8] amounted to 50%. In data set [9], the Stability result is reported as “Stable”. Further, the metabolised at 2.5 h, 3.3 µM in [3] was 25%.
Take `N=C(N)NCCC[C@@H]1NC(=O)C(CCCCN)NC(=O)CNC(=O)[C@@H](N)CSSC[C@@H](C(=O)O)NC(=O)[C@H](CCCNC(=N)N)NC1=O` (single isomer, unassigned): the affinity in data set [4], expressed as Ki, was 3.5 µM.
The same measure, in the same setting: under `CC(C)C[C@@H]1NC(=O)CNC(=O)[C@H](Cc2ccc(O)cc2)NC(=O)CNC(=O)[C@@H](N)CSSC[C@@H](C(=O)O)NC1=O` (H-CGYGLC-OH; disulfide 1-6) stands over 100 µM; under `NCCCC[C@@H]1NC(=O)[C@H](Cc2ccc(O)cc2)NC(=O)CNC(=O)[C@@H](N)CSSC[C@@H](C(=O)O)NC(=O)CNC1=O` (H-CGYKGC-OH; disulfide 1-6), 12 µM.
The same measure, in the same setting: under `N=C(N)NCCC[C@@H]1NC(=O)[C@H](CCCCN)NC(=O)[C@H](Cc2ccc(O)cc2)NC(=O)CNC(=O)[C@@H](N)CSSC[C@@H](C(=O)O)NC1=O` (H-CGYKRC-OH; disulfide 1-6) stands 5 µM.
`CC(C)C[C@@H]1NC(=O)[C@H](CCCCN)NC(=O)[C@H](CCCNC(=N)N)NC(=O)C(CCCCN)NC(=O)CNC(=O)[C@@H](N)CSSC[C@@H](C(=O)O)NC1=O` (single isomer, unassigned): in [2], the metabolised at 2.5 h, 6.7 µM worked out at 50%. The metabolised at 2.5 h, 3.3 µM in [3] was determined as 50%. In [4], this compound showed an inhibition constant Ki of 2.5 µM.

Usually Ki stands for a dissociation constant, usually derived from enzyme kinetics or from competition with a known ligand. Higher therefore signals lower affinity.

Source of the values: ChEMBL document CHEMBL2163310, “Critical effect of peptide cyclization on the potency of peptide inhibitors against Dengue virus NS2B-NS3 protease” (J Med Chem, 2012).
